Reference: ChEMBL document CHEMBL3739266, “Synthesis and pharmacological evaluation of some new fluorine containing hydroxypyrazolines as potential anticancer and antioxidant agents” (Eur J Med Chem, 2015)
In brackets after ≈: the same amount, converted by molar mass.

Assays:
Vero = test: Cytotoxicity against African green monkey Vero cells assessed as growth inhibition after 48 hrs by MTT assay; type: cell-based; conditions: Chlorocebus sabaeus
Outline: (§1)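 MTT colorimetric assay in 96-well plates. Cells exposed to compounds for 48 h, then tetrazolium reduction to formazan was read as absorbance. IC50 taken from plotted dose–response curves. Values are mean ± SD of three independent experiments. Doxorubicin served as positive control.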

MDA-MB-231 = test: Cytotoxicity against human MDA-MB-231 cells assessed as growth inhibition after 48 hrs by MTT assay; type: functional, cell-based; conditions: MDA-MB-231, 48 h; outline: as §1
[1] = Antioxidant activity assessed as DPPH free radical scavenging activity after 30 mins by spectrophotometric assay; type: physicochemical
Outline: (§2)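 Test samples at 25, 50 and 100 μg/mL in methanol, 1 mL added to 4 mL of 0.004% (w/v) methanolic DPPH. Scavenging expressed as percent inhibition relative to a control with all reagents except test compound. Ascorbic acid served as reference antioxidant.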

[2] = Antioxidant activity assessed as DPPH free radical scavenging activity at 100 ug/ml after 30 mins by spectrophotometric assay; type: physicochemical; conditions: 0.5 h; outline: as §2
[3] = Antioxidant activity assessed as DPPH free radical scavenging activity at 25 ug/ml after 30 mins by spectrophotometric assay; type: physicochemical; conditions: 0.5 h; outline: as §2
[4] = Antioxidant activity assessed as DPPH free radical scavenging activity at 50 ug/ml after 30 mins by spectrophotometric assay; type: physicochemical; conditions: 0.5 h; outline: as §2

Row | Compound | IC50 (Vero) [nM] | IC50 (MDA-MB-231) [nM] | IC50 [1] [µg/mL] | inhibition (INH) [2] [%] | inhibition (INH) [3] [%] | inhibition (INH) [4] [%]
1 | COc1cccc2c1C(=O)c1c(O)c3c(c(O)c1C2=O)C[C@@](O)(C(=O)CO)C[C@@H]3O[C@H]1C[C@H](N)[C@H](O)[C@H](C)O1 [DOXORUBICIN] | > 100000 | 910 |  |  |  | 
2 | O=C1O[C@H]([C@@H](O)CO)C(O)=C1O [ASCORBIC ACID] |  |  | 15.17 (≈ 86.1 µM) | 87.22 | 82.39 | 83.52
